Measurements taken from ChEMBL document CHEMBL3352626, “Synthesis and biological evaluation of novel oxindole-based RTK inhibitors as anti-cancer agents” (Bioorg Med Chem, 2014).
Activity calls are given as the source filed them. No cut-off for these calls is given here.

How the values were obtained:
A549 [1] = test: Cell cycle arrest in human A549 cells assessed as reduction of cells in S phase at 5 to 10 uM after 24 hrs by flow cytometry; assay type: functional, cell-based
Procedure, shortened: (§1)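 Cells seeded in 60 mm plates, treated for 24 h, washed twice in PBS and fixed in ice-cold 75% ethanol. Stained overnight at 4 °C with PI ([…]) containing RNase 180 U/ml, 0.15% Triton X-100 and polyethylene glycol in 4 mmol/l citrate, pH 7.8. DNA content measured by FACScan flow cytometry against a DMSO group. Mean ± SEM of three independent experiments.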

[2] = molecular target: Epidermal growth factor receptor (Homo sapiens) (UniProt P00533); test: Inhibition of recombinant EGFR (unknown origin) at 0.1 uM after 1 hr by microfluidic assay
Epidermal growth factor receptor (Homo sapiens), sequence (P00533 whole entry): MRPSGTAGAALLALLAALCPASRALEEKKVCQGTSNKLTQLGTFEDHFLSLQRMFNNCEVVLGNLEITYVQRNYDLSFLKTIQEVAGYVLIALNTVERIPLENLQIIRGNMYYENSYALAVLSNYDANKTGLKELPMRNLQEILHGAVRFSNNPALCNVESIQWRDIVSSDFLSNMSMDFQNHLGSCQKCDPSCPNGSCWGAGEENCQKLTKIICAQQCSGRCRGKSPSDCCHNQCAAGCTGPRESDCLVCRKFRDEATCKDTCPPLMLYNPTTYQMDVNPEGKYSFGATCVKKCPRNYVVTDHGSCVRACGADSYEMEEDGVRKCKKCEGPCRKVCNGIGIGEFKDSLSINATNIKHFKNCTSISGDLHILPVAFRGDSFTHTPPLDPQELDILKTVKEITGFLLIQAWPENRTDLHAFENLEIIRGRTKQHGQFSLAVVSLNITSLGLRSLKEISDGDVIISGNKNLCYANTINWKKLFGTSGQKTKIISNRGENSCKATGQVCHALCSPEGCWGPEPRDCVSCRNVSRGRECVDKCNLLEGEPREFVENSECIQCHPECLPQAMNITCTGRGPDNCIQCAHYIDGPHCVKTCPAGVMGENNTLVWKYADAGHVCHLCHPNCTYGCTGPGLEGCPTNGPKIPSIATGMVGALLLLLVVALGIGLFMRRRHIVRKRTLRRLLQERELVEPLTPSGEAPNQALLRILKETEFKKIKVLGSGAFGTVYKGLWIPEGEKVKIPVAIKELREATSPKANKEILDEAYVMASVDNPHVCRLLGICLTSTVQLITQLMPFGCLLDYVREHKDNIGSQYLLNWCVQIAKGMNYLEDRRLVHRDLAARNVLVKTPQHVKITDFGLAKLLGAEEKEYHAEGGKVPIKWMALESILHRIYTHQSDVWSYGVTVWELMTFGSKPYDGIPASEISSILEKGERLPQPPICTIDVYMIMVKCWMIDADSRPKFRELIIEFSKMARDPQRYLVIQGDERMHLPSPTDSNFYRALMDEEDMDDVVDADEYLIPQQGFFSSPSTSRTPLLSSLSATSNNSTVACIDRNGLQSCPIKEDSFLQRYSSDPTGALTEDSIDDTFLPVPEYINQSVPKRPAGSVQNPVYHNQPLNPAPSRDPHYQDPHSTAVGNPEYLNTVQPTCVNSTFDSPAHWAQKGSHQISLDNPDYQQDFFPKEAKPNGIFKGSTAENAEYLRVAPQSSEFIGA
Procedure, shortened: (§2)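 Caliper microfluidic mobility-shift assay using recombinant kinases from Carna. Enzyme, substrate, ATP (at Km) and compound reacted for 1 h, then stopped with EDTA. Substrate-to-phosphoproduct conversion read on EZ Reader II. Percent inhibition calculated relative to no-enzyme blanks and full-reaction wells, each containing 2.5% DMSO.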

[3] = Cell cycle arrest at G1 phase in human PM8910 cells at 5 to 10 uM after 24 hrs by flow cytometry; assay type: functional, cell-based; procedure, shortened: as §1
Aurora kinase B [4] = molecular target: T1, Aurora kinase B (Homo sapiens, UniProt Q96GD4); test: Inhibition of recombinant Aur B (unknown origin) after 1 hr by microfluidic assay; procedure, shortened: as §2
T1 sequence (Q96GD4 whole entry): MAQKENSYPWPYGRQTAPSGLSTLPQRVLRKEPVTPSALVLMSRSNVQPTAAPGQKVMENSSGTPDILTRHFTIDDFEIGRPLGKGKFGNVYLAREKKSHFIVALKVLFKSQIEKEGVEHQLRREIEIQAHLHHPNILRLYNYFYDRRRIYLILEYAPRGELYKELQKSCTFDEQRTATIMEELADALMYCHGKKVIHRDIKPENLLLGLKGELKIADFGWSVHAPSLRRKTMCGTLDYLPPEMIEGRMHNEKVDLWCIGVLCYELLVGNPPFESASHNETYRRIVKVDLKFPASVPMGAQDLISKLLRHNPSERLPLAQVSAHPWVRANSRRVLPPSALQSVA

[5] = molecular target: Vascular endothelial growth factor receptor 2 (Homo sapiens) (UniProt P35968); test: Inhibition of recombinant KDR (unknown origin) at 1 uM after 1 hr by microfluidic assay; procedure, shortened: as §2
Vascular endothelial growth factor receptor 2 (Homo sapiens), sequence (P35968 whole entry): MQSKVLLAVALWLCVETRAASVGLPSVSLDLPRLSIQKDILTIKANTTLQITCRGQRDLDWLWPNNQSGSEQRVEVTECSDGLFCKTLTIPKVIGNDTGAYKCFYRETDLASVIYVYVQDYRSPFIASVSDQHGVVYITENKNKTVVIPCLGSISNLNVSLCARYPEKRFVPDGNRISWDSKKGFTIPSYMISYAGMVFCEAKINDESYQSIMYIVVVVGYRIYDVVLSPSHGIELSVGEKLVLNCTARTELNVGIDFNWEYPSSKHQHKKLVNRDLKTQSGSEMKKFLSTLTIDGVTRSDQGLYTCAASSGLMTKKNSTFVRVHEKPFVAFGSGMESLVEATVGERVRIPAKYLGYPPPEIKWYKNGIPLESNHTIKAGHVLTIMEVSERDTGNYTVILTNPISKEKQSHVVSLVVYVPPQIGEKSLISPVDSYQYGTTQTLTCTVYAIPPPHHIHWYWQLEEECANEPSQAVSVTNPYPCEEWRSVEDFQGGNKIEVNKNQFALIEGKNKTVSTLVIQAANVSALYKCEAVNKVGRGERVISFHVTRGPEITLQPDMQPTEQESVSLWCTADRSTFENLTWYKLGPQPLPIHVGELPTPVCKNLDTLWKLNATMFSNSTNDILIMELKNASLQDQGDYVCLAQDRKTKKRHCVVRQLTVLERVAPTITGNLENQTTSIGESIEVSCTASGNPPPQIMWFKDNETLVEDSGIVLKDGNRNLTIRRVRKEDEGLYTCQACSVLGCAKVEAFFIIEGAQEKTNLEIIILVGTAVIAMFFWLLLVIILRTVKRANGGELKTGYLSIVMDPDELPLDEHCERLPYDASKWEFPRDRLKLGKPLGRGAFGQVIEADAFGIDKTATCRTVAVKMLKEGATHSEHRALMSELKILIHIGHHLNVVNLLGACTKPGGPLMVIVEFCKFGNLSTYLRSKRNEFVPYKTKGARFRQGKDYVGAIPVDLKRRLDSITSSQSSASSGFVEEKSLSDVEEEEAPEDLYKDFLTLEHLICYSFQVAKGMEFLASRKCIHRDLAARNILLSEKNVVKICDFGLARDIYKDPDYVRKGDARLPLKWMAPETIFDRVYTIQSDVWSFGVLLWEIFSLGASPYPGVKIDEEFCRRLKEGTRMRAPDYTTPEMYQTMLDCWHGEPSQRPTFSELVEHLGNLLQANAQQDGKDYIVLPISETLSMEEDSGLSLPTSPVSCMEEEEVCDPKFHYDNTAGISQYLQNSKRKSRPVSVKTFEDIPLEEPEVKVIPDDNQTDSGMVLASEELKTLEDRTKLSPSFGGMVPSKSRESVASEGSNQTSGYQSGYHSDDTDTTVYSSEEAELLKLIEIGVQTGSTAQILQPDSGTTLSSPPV

[6] = Antiproliferative activity against human H460 cells after 72 hrs by MTS assay; assay type: functional, cell-based; conditions: NCI-H460, 72 h
Procedure, shortened: (§3)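 Cells at 4 × 10^4 cells/ml, seeded and left overnight, then exposed in triplicate to 30, 10, 3, 1, 0.3 and 0.1 µM compound in DMSO for 72 h at 37 °C under 5% CO2. MTS dye added for 4 h and absorbance read at 490 nm. Inhibition = (1 − OD treated/OD DMSO control) × 100. IC50 derived from the dilution series.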

[7] = Antiproliferative activity against human HCC827 cells at 10 uM after 72 hrs by MTS assay; assay type: functional
[8] = Antiproliferative activity against human SGC7901 cells after 72 hrs by MTS assay; assay type: functional, cell-based; conditions: SGC-7901, 72 h; procedure, shortened: as §3
[9] = molecular target: T2, Mast/stem cell growth factor receptor Kit (Homo sapiens, UniProt P10721); test: Inhibition of recombinant c-Kit (unknown origin) after 1 hr by microfluidic assay; procedure, shortened: as §2
T2 sequence (P10721 whole entry): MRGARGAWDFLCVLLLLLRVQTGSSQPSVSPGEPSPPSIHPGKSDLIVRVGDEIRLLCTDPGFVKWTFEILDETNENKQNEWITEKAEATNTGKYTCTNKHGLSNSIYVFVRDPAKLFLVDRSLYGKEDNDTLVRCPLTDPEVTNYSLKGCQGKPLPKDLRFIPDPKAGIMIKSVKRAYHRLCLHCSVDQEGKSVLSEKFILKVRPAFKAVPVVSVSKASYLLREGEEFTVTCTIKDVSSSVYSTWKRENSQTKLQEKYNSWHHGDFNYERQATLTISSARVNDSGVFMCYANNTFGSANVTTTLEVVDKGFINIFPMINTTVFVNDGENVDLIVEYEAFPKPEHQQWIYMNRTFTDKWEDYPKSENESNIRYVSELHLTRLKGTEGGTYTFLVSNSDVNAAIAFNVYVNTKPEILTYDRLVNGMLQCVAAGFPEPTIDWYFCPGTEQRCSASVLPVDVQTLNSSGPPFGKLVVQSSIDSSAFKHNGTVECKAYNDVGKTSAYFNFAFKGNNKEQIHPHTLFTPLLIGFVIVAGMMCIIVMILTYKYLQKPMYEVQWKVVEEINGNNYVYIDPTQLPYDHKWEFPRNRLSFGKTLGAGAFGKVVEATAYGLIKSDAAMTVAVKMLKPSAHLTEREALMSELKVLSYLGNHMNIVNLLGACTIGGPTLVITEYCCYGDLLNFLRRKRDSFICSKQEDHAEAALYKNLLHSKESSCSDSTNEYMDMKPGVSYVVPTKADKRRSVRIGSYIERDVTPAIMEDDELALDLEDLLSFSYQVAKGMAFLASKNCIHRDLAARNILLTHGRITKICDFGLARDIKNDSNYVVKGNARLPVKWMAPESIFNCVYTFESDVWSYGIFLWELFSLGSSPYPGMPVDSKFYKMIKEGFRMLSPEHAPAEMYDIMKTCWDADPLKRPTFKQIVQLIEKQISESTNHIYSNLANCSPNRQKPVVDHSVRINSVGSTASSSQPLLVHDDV

[10] = Antiproliferative activity against human H460 cells at 10 uM after 72 hrs by MTS assay; assay type: functional, NCI-H460
A549 [11] = test: Cell cycle arrest at G1 phase in human A549 cells at 5 to 10 uM after 24 hrs by flow cytometry; assay type: functional, cell-based; procedure, shortened: as §1
[12] = Antiproliferative activity against human Bel7402 cells after 72 hrs by MTS assay; assay type: functional, cell-based; conditions: Bel-7402, 72 h; procedure, shortened: as §3
[13] = Antiproliferative activity against human PM8910 cells at 10 uM after 72 hrs by MTS assay; assay type: functional
[14] = molecular target: T2, Mast/stem cell growth factor receptor Kit; test: Inhibition of recombinant c-Kit (unknown origin) at 1 uM after 1 hr by microfluidic assay; procedure, shortened: as §2
[15] = molecular target: Platelet-derived growth factor receptor beta (Homo sapiens) (UniProt P09619); test: Inhibition of recombinant PDGFRb (unknown origin) at 0.1 uM after 1 hr by microfluidic assay; procedure, shortened: as §2
Platelet-derived growth factor receptor beta (Homo sapiens), sequence (P09619 whole entry): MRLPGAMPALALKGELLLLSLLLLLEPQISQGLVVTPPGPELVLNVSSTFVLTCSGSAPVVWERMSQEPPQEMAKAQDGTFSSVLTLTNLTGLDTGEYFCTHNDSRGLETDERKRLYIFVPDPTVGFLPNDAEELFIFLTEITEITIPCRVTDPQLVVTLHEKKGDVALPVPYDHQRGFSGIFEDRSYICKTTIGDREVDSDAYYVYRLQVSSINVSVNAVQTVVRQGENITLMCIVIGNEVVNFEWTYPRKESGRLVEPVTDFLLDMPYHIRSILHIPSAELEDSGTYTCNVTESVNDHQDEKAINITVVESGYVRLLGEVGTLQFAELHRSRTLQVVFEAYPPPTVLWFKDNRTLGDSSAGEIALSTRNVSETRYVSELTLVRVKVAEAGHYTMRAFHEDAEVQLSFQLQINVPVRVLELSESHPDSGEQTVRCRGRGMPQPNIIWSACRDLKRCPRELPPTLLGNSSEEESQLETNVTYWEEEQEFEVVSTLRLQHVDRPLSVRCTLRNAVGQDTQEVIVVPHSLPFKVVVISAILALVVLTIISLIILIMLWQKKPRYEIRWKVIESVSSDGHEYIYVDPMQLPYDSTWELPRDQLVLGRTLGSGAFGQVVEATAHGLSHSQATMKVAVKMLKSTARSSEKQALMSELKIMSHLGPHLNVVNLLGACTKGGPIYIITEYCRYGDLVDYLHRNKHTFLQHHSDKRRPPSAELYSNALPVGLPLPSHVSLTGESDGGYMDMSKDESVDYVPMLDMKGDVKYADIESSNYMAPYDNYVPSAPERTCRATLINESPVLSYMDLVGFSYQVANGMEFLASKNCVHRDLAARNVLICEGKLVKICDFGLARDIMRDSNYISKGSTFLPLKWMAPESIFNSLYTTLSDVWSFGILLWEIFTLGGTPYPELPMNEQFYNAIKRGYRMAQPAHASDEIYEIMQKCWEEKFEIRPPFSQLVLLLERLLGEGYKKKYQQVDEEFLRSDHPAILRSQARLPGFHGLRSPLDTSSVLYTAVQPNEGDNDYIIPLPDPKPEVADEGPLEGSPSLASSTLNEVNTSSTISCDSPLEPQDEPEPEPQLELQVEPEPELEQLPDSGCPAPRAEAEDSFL

[16] = molecular target: T3, Serine/threonine-protein kinase Sgk1 (Homo sapiens) (UniProt O00141); test: Inhibition of recombinant SGK1 (unknown origin) at 10 uM after 1 hr by microfluidic assay; procedure, shortened: as §2
T3 sequence (whole entry): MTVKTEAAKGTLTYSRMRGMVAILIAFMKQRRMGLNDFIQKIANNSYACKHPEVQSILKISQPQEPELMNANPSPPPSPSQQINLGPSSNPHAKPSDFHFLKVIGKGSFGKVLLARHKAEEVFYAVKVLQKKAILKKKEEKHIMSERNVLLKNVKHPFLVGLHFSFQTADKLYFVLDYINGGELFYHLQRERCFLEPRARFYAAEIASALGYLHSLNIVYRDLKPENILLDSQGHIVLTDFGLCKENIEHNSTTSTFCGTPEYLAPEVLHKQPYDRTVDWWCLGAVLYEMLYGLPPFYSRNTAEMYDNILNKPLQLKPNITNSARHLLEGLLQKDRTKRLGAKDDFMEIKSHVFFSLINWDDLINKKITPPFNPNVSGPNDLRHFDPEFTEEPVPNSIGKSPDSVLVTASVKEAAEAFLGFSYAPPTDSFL

[17] = Antiproliferative activity against human SKBR3 cells at 10 uM after 72 hrs by MTS assay; assay type: functional, SK-BR-3
Procedure, shortened: (§4)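 Single-concentration screen. Cells at 4 × 10^4 cells/ml, seeded and incubated overnight, then given 10 µM compound in DMSO for 72 h (37 °C, 5% CO2), with DMSO-only controls. MTS added for 4 h and A490 read. Percent inhibition = (1 − OD490 treated/OD490 control) × 100, from triplicate experiments.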

[18] = molecular target: T3, Serine/threonine-protein kinase Sgk1 (Homo sapiens); test: Inhibition of recombinant SGK1 (unknown origin) at 0.1 uM after 1 hr by microfluidic assay; procedure, shortened: as §2
[19] = molecular target: T2, Mast/stem cell growth factor receptor Kit; test: Inhibition of recombinant c-Kit (unknown origin) at 10 uM after 1 hr by microfluidic assay; procedure, shortened: as §2
[20] = molecular target: Vascular endothelial growth factor receptor 2 (Homo sapiens) (UniProt P35968); test: Inhibition of recombinant KDR (unknown origin) at 0.1 uM after 1 hr by microfluidic assay; procedure, shortened: as §2
[21] = Cell cycle arrest in human PM8910 cells assessed as reduction of cells in S phase at 5 to 10 uM after 24 hrs by flow cytometry; assay type: functional, cell-based; procedure, shortened: as §1
Aurora kinase B [22] = molecular target: T1, Aurora kinase B; test: Inhibition of recombinant Aur B (unknown origin) at 10 uM after 1 hr by microfluidic assay; procedure, shortened: as §2
A549 [23] = test: Antiproliferative activity against human A549 cells after 72 hrs by MTS assay; assay type: functional, cell-based; conditions: A549, 72 h; procedure, shortened: as §3
[24] = Antiproliferative activity against human Bel7402 cells at 10 uM after 72 hrs by MTS assay; assay type: functional, Bel-7402
[25] = Cell cycle arrest at G1 phase in human SGC7901 cells at 5 to 10 uM after 24 hrs by flow cytometry; assay type: functional, cell-based; conditions: SGC-7901; procedure, shortened: as §1
[26] = molecular target: Epidermal growth factor receptor (Homo sapiens) (UniProt P00533); test: Inhibition of recombinant EGFR (unknown origin) at 10 uM after 1 hr by microfluidic assay; procedure, shortened: as §2
[27] = Antiproliferative activity against human SGC7901 cells at 10 uM after 72 hrs by MTS assay; assay type: functional, SGC-7901
[28] = molecular target: T2, Mast/stem cell growth factor receptor Kit; test: Inhibition of recombinant c-Kit (unknown origin) at 0.1 uM after 1 hr by microfluidic assay; procedure, shortened: as §2
[29] = molecular target: Vascular endothelial growth factor receptor 2 (Homo sapiens) (UniProt P35968); test: Inhibition of recombinant KDR (unknown origin) at 10 uM after 1 hr by microfluidic assay; procedure, shortened: as §2
U-251 = test: Antiproliferative activity against human U251 cells at 10 uM after 72 hrs by MTS assay; assay type: functional; procedure, shortened: as §4
[30] = Antiproliferative activity against human PM8910 cells after 72 hrs by MTS assay; assay type: functional, cell-based; conditions: PM8910, 72 h; procedure, shortened: as §3
[31] = Antiproliferative activity against human HCC827 cells after 72 hrs by MTS assay; assay type: functional, cell-based; conditions: HCC827, 72 h; procedure, shortened: as §3
[32] = Cell cycle arrest in human SGC7901 cells assessed as reduction of cells in S phase at 5 to 10 uM after 24 hrs by flow cytometry; assay type: functional, cell-based; conditions: SGC-7901; procedure, shortened: as §1
[33] = molecular target: Epidermal growth factor receptor (Homo sapiens) (UniProt P00533); test: Inhibition of recombinant EGFR (unknown origin) at 1 uM after 1 hr by microfluidic assay; procedure, shortened: as §2
[34] = Antiproliferative activity against rat NRK-52E cells after 72 hrs by MTS assay; assay type: cell-based
NCI-H1975 = test: Antiproliferative activity against human NCI-H1975 cells at 10 uM after 72 hrs by MTS assay; assay type: functional; procedure, shortened: as §4
[35] = molecular target: T3, Serine/threonine-protein kinase Sgk1 (Homo sapiens); test: Inhibition of recombinant SGK1 (unknown origin) at 1 uM after 1 hr by microfluidic assay; procedure, shortened: as §2
A549 [36] = test: Antiproliferative activity against human A549 cells at 10 uM after 72 hrs by MTS assay; assay type: functional
[37] = molecular target: Platelet-derived growth factor receptor beta (Homo sapiens) (UniProt P09619); test: Inhibition of recombinant PDGFRb (unknown origin) at 10 uM after 1 hr by microfluidic assay; procedure, shortened: as §2
Aurora kinase B [38] = molecular target: T1, Aurora kinase B; test: Inhibition of recombinant Aur B (unknown origin) at 1 uM after 1 hr by microfluidic assay; procedure, shortened: as §2
[39] = molecular target: Platelet-derived growth factor receptor beta (Homo sapiens) (UniProt P09619); test: Inhibition of recombinant PDGFRb (unknown origin) at 1 uM after 1 hr by microfluidic assay; procedure, shortened: as §2
Aurora kinase B [40] = molecular target: T1, Aurora kinase B; test: Inhibition of recombinant Aur B (unknown origin) at 0.1 uM after 1 hr by microfluidic assay; procedure, shortened: as §2

inhibition [2]: 14.9%
IC50 (Aurora kinase B [4]): 2.21 µM
inhibition [5]: 7.2%
IC50 [9]: 0.128 µM
inhibition [14]: 55.3%
inhibition [15]: 0.4%
inhibition [16]: 90.7%
inhibition [18]: 2.2%
inhibition [19]: 88.2%
inhibition [20]: 13.4%
inhibition (Aurora kinase B [22]): 93.5%
IC50 (A549 [23]): 10.1 µM
inhibition [26]: 75.4%
inhibition [28]: 19.1%
inhibition [29]: 30.6%
inhibition [33]: 30.1%
inhibition [35]: 38.3%
inhibition [37]: 61.8%
inhibition (Aurora kinase B [38]): 41.6%
inhibition [39]: 26.2%
inhibition (Aurora kinase B [40]): 4.5%
Structure (SMILES): C=CC(=O)N1CCN(c2ccc(/C=C3\C(=O)Nc4ccccc43)cc2)CC1
Activity (A549 [1]): Active
Activity [3]: Active
IC50 [6]: 11.5 µM
Activity [7]: 57.19%
IC50 [8]: 9.75 µM
Activity [10]: 71.31%
Activity (A549 [11]): Active
IC50 [12]: 7.68 µM
Activity [13]: 59.52%
Activity [17]: 27.99%
Activity [21]: Active
Activity [24]: 55.06%
Activity [25]: Active
Activity [27]: 55.46%
Activity (U-251): 31.7%
IC50 [30]: 6.74 µM
IC50 [31]: 7 µM
Activity [32]: Active
IC50 [34]: 28.8 µM
Activity (NCI-H1975): 60.01%
Activity (A549 [36]): 50.28%
